Rin1 Abl inh – inhibitors of human Rin1-Abl protein interaction. TR-FRET Rin1/Abl binding, biochemical. inhibition, % at 7.35 µM. hit rate 0.4% among 360,000; in the data active = inhibition above about 5%, passing the limit was not always enough
Myeloid diff MLP – compounds promoting myeloid differentiation; ER-HoxA9 myeloid progenitors, lysozyme-GFP differentiation, flow cytometry; calls only at 10 µM; hit rate 1% among 360,000;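 active = normalized GFP-positive differentiation at or above the plate's own cutoff, the solvent-only control mean plus 3 SD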;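 note: cells exposed to compound for four days before flow analysis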
T cell HTS – modulates CD8 T cell binding to vesicles; response (vesicle binding), % at 7 µM; AID 2052; 2C CD8+ T cell-vesicle binding, flow cytometry; hits give low values; hit rate 0.068% among 330,000;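 active = response, share of CD8 T cells binding vesicles, and their 90th percentile fluorescence all below set limits, cut at about 80% in these data, passing the limit was not always enough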;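 note: values below 100% mean blocked vesicle binding to the CD8+ T cells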
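Benchmarks: naked versus QL9-loaded vesicles / Assay system: purified 2C TCR transgenic mouse naive CD8+ T cells / Technique: high-throughput flow cytometry with anti-B7-1 and anti-CD8 staining / Timing: Cell–vesicle co-incubation 1.5 h at 37 °C, staining 20 min on ice / Read-out: percent CD8+ FL2 mean versus row control / Probe or stimulus: QL9-loaded Drosophila micro-vesicles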
GRK2 inh – human GRK2 inhibition via aptamer displacement; inhibition of aptamer binding, % at 10 µM; hit rate 0.59% among 330,000; AID 488847; bead flow cytometry, FAM-aptamer displacement from GRK2; P25098;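 active = inhibition of aptamer binding above 40%, roughly 3 SD of noise, on plates passing a quality check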;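 note: median bead fluorescence of bound FAM aptamer so fluorescent compounds give negative values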
Rce1 inhib – blocks yeast Ras-converting enzyme; Q03530; yeast membranes, quenched prenylated peptide cleavage fluorescence; calls only; hit rate 0.27% among 290,000; AID 2563;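 active = fall in fluorescence gain of 50% or more versus controls, with final raw signal at or below 3038400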;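 note: plate controls were neutral control wells for no effect and wells lacking membranes for full effect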
SKN-1 block – inhibitors of C. elegans SKN-1 | C. elegans VP596 Pgst-4::GFP/RFP ratio, acrylamide-induced, 24 h | hit rate 0.49% among 360,000 | inhibition, % at 21.8 µM;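 active = interference check ratio from 0.5 to 1.5 plus GFP to RFP signal ratio inhibition reaching or exceeding a fixed threshold, cut at about 30% in these data, passing the limit was not always enough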
* hit, by the source's call. Only some compounds are listed: those with a hit (about 2.6% of all), similar ones and a draw of the others.

CC(C)OC(=O)c1cc(C(=O)c2cc(Cl)ccc2O)coc1=N was read as Rin1 Abl inh 1, Myeloid diff MLP active, T cell HTS 232, GRK2 inh 0, Rce1 inhib inactive and SKN-1 block 1.
For Cc1ccc(-n2c(C)nnc2SC(C)C(=O)N2CCCC2)cc1 (centres undefined) the results were Rin1 Abl inh 5, Myeloid diff MLP inactive, T cell HTS 250, GRK2 inh 2, Rce1 inhib inactive and SKN-1 block -5.
`COc1cc(CC(=O)OCC(=O)Nc2ccc3c(c2)OCO3)cc(OC)c1OC` gave Rin1 Abl inh 4, Myeloid diff MLP inactive, T cell HTS 526, GRK2 inh 0, Rce1 inhib inactive and SKN-1 block -5.
CCN1CCN(C(=O)c2ccc3c(c2)c(C)c(C)n3Cc2ccccc2)CC1 was read as Rin1 Abl inh -1, Myeloid diff MLP inactive, T cell HTS 113, GRK2 inh 0, Rce1 inhib inactive and SKN-1 block 14.
For COc1ccc(C2(CCN)CC(C)N(C)CC2C)cc1 (centres undefined) the results were Rin1 Abl inh -4, Myeloid diff MLP inactive, T cell HTS 97, GRK2 inh 0, Rce1 inhib inactive and SKN-1 block -8.
Cc1c(C(=O)NC2CC(C)(C)NC(C)(C)C2)oc2c(Cl)cccc12 was read as Rin1 Abl inh 0, Myeloid diff MLP inactive and SKN-1 block 15.
For COc1ccc(NC(=O)NC2CCCCCCC2)cc1 the results were Rin1 Abl inh 0, Myeloid diff MLP inactive, T cell HTS 69*, GRK2 inh 2, Rce1 inhib inactive and SKN-1 block 4.
COc1cccc(Oc2coc3c(CN4CCOCC4)c(O)ccc3c2=O)c1 was read as Rin1 Abl inh 2, Myeloid diff MLP inactive, T cell HTS 193, GRK2 inh 0, Rce1 inhib inactive and SKN-1 block 1.
For CC(O)(c1cccnc1)c1nc(/C=C/c2ccccc2)cs1 (centres undefined) the results were Rin1 Abl inh -4, Myeloid diff MLP inactive and SKN-1 block 11.
Screening COc1cccc(CN2CCN(CCc3ccccc3)C(CCO)C2)c1OC (centres undefined) returned Rin1 Abl inh 2, Myeloid diff MLP active, T cell HTS 308, GRK2 inh 4, Rce1 inhib inactive and SKN-1 block 5.
Screening CCOc1ccc(OCC)c(NC(=O)c2nnn(CC(=O)Nc3cc(C)cc(C)c3)c2N)c1 returned Rin1 Abl inh 2, Myeloid diff MLP inactive, T cell HTS 467, GRK2 inh 4, Rce1 inhib active and SKN-1 block 14.
For CC(C)(C)OC(=O)N1CCC(C(=O)Nc2ccc(C(=O)N3CCOCC3)cc2)CC1 the results were Rin1 Abl inh 8, Myeloid diff MLP inactive, T cell HTS 443, GRK2 inh 3 and SKN-1 block 10.
`COC(=O)c1ccc(C)c(NC(=O)C(CCSC)NC(=O)c2cc(OC)c(OC)c(OC)c2)c1` (centres undefined) gave Rin1 Abl inh 2, Myeloid diff MLP inactive, T cell HTS 313, GRK2 inh 0, Rce1 inhib inactive and SKN-1 block 7.
Screening O=C(O)C1Nc2c(C(=O)N3CCOCC3)cccc2C2C=CCC12 (centres undefined) returned Rin1 Abl inh 6.8*, Myeloid diff MLP inactive, T cell HTS 232, GRK2 inh 38, Rce1 inhib inactive and SKN-1 block 14.
CC1CCCCN1C(=O)C(=O)c1cn(CC(=O)N2CCCCCC2)c2ccccc12 (centres undefined) was read as Rin1 Abl inh -2, Myeloid diff MLP inactive, T cell HTS 203, GRK2 inh 35, Rce1 inhib inactive and SKN-1 block 18.
CCN(CC)C(=O)c1cccc(NC(=O)CC23CC4CC(CC(C4)C2)C3)c1 was read as Rin1 Abl inh 3, Myeloid diff MLP active, T cell HTS 200, GRK2 inh 0, Rce1 inhib inactive and SKN-1 block 3.
Cc1ccc(/C=N/NC(=O)c2cccc(NC(=O)c3ccccc3Cl)c2)o1 was read as Rin1 Abl inh -3, Myeloid diff MLP active, T cell HTS 185, GRK2 inh 0 and SKN-1 block 4.
Screening N#C/C(=C\c1ccco1)c1nc2ccccc2s1 returned Rin1 Abl inh -4, Myeloid diff MLP inactive, T cell HTS 212, GRK2 inh 0, Rce1 inhib inactive and SKN-1 block 88*.

Screening data: PubChem BioAssay, several laboratories
